A selection: hits, their analogues and other compounds. The true share with any hit is near 2.2%.
dFosB activator = mouse delta FosB homodimer activation; activation, % at 25 µM; 340,000 tested, 0.99% active; P13346; purified delta FosB, TAMRA-CDK5 oligo fluorescence polarization; percent of positive-control signal above neutral wells;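 active = mean activation above about 17%, with every replicate also reaching it, limit read from the data, passing the limit was not always enough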
DYRK1A inh = blocks rat Dyrk1A kinase activity; Q63470; ADP-Glo luminescence, NFATc1 peptide; inhibition, % at 12.5 µM; 310,000 tested, 0.43% active; AID 504441; in the data active = inhibition above about 50%;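 note: plate controls were vehicle with enzyme for no effect and no enzyme for full effect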
Rtt109 HAT inh = inhibitors of Candida albicans Rtt109/Vps75 histone acetyltransferase; purified Rtt109/Vps75, ThioGlo CoA-SH fluorescence, 4 h; Q5AAJ8; 330,000 tested, 0.16% active; inhibition, % at 34.9 µM;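 active = inhibition of at least 50% in every replicate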
CAL PDZ FP-1 = inhibitors of human CAL PDZ peptide binding; purified CAL PDZ, TMR-peptide fluorescence polarization, 1 h; inhibition, % at 24.9 µM; 300,000 tested, 0.92% active; AID 602252;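 active = mean inhibition of at least 30% with at least half of replicates also reaching 30%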;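 note: 0% = DMSO neutral control and 100% = excess unlabeled competitor peptide PRC23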
CAL PDZ FP-2 = human CAL PDZ-peptide interaction inhibition | Q9HD26 | purified CAL PDZ, TMR-peptide fluorescence polarization, 1 h | inhibition, % at 20 µM | 330,000 tested, 0.02% active;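 active = highest replicate inhibition of at least 40%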;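 note: plate controls were DMSO neutral control wells for no effect and unlabeled competitor peptide control wells for full effect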
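Material – purified CerCALP PDZ construct · Detection – FP readout, S and P plane fluorescence · Measure – percent inhibition from loss of millipolarization · Controls – unlabelled peptide for full inhibition, DMSO wells as neutral · Probe or stimulus – TMR-labelled reporter peptide T*-PRC34 bound in PDZ groove · Times – 1 h at RT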
CDK5 inh = blocks human CDK5/p35 kinase activity; AID 488839; Recombinant CDK5/p35, ADP-Glo luminescence, 60 min; Q00535+Q15078; 330,000 tested, 0.01% active; inhibition, % at 10 µM;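 active = highest replicate inhibition of at least 50% and at least 75% of replicates reaching 50%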;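 note: plate controls were DMSO neutral control for no effect and GW8510 at 10 µM for full effect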
Target sequence (Q00535 whole entry, looked up): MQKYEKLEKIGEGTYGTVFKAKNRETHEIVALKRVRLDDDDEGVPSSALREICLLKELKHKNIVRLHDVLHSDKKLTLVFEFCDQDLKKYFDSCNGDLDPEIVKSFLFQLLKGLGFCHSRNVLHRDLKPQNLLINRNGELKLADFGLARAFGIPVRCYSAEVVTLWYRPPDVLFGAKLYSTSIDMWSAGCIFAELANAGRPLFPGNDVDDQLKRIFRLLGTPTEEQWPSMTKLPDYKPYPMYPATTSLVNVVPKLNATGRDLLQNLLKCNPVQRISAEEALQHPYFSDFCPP
Target sequence (Q15078 whole entry, looked up): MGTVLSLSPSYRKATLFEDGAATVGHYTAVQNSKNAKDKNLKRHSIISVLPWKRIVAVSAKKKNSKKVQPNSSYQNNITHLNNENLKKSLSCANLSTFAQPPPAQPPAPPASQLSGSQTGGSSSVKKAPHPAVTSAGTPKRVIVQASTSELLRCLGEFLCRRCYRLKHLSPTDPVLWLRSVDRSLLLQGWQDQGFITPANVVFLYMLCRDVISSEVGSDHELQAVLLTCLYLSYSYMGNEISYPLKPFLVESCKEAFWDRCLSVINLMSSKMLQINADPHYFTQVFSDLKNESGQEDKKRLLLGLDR
Active calls of the source: *; . = no result shown.

SMILES	dFosB activator	DYRK1A inh	Rtt109 HAT inh	CAL PDZ FP-1	CAL PDZ FP-2	CDK5 inh
Cc1nc(NC(=O)c2cccc(-c3cc4ccccc4oc3=O)c2)ccc1Br	168.1*	-2.8	-14.5	.	-2.2	-0.6
O=C(CSc1nnc(CNC(=O)c2cccs2)o1)Nc1ccccc1F	5.0	1.9	-2.8	-6.9	-1.1	3.2
CN(CCc1cnn(C)c1)Cc1cn(C)nc1-c1ccc2c(c1)OCCO2	0.7	4.7	.	-1.7	-1.2	-1.5
O=C(O)C(Cc1ccccc1)N1C(=O)/C(=C/c2cccs2)SC1=S (stereo not given)	-4.8	-6.5	55.8*	-4.4	-1.1	-1.6
Cc1ccc(S(=O)(=O)Nc2ccc(O)c3cccnc23)cc1	-9.8	8.6	128.2*	-0.2	-0.6	2.7
Fc1cccc2sc(N3CCCCC3)nc12	-1.6	8.9	-9.0	36.8*	-0.5	.
CC(C)NC(=O)C1CCCN(S(=O)(=O)c2ccc(-n3cnnn3)cc2)C1 (stereo not given)	0.8	0.0	-3.3	-5.6	0.8	-1.4
CCOC(=O)N1CCN(S(=O)(=O)c2ccc(F)cc2)CC1	-2.9	-6.9	7.1	-3.9	-2.6	-1.9
CCN(CC)CCC(=O)Nc1cccc2c1C(=O)c1ccccc1C2=O	35.0*	26.6	9.9	.	-1.1	-1.3
Nc1cc(=O)[nH]c(SCC(=O)N2N=C(c3ccc4ccccc4c3)CC2c2ccccc2)n1 (stereo not given)	9.5	-1.8	-2.9	32.5*	-0.2	-2.4
Cc1[nH]oc(=O)c1N=Nc1ccc2[nH]c(=O)[nH]c2c1	2.2	32.0	6.1	.	-0.8	-2.7
c1cncc(-c2ccc3ncnc(NCc4cccs4)c3c2)c1	-36.9	37.4	0.9	-4.2	-4.8	1.7
CCOC(=O)c1oc2cc(O)ccc2c(=O)c1-c1ccccc1OC	-2.2	7.4	-0.8	-4.1	-0.9	0.7
COc1ccc(/C=C(\C#N)C(=O)NCC(c2ccc(F)cc2)N2CCOCC2)cc1 (stereo not given)	-12.1	-2.3	-1.9	77.5*	0.2	-2.3
COc1cc(OC)c(/C=N/NC(=O)c2ccncc2)cc1Br	3.7	-0.7	0.3	-0.2	-3.1	1.8
COc1ccc(-c2nn(CCC#N)cc2C=C(C#N)C#N)cc1	-10.8	-5.1	3.3	62.1*	-2.3	0.6
CCOc1ccc(/C=C2\SC(=S)N(CC(=O)Nc3ccccn3)C2=O)cc1	21.8*	2.4	-9.9	-2.9	-1.0	-0.5
O=C(Nc1ccc(F)cc1F)N1CCCC(c2nc(-c3ccc(F)cc3)no2)C1 (stereo not given)	-5.8	26.2	64.1*	1.9	-2.8	1.1
O=C1CSCC(=O)N1Cc1ccc(Cl)c(Cl)c1	5.7	5.1	1.8	42.8*	.	-0.1
O=S(=O)(c1ccc(Br)cc1)N1CCN=C1SCc1cccnc1	-1.6	-3.2	-3.1	44.9*	-0.9	0.5
CC(C)=CCC/C(C)=C/CNC(=O)C[C@H]1C[C@H](C(=O)N(C(C)C)C(C)C)[C@@]2(C)c3[nH]c4cc(CCC(=O)N(C)C)ccc4c3CCN2C1=O	-17.0	2.0	-0.2	22.5	-0.6	0.0
COc1ccc(CCNC(=O)COc2cc(O)c3c(c2)OC(C)(C)CC3=O)cc1OC	-0.2	0.9	-5.7	-2.7	0.1	0.6
CCn1c(SCc2ccc(C)cc2)nnc1C1CCN(S(=O)(=O)c2ccc(OC)cc2)CC1	-9.1	-2.6	-5.2	2.5	-0.8	-0.6
Cc1ccc(-c2nc(CN(C)Cc3cccc4cnccc34)c(C)o2)s1	-14.5	6.4	10.6	-4.5	-2.0	0.8
NS(=O)(=O)c1ccc(CCNC(=O)COC(=O)C2CCC2)cc1	-0.9	-1.4	-8.3	47.1*	-1.0	0.4
SMILES	dFosB activator	DYRK1A inh	Rtt109 HAT inh	CAL PDZ FP-1	CAL PDZ FP-2	CDK5 inh
CCOC(=O)CN(c1cc([N+](=O)[O-])ccc1OC)S(C)(=O)=O	-0.4	2.3	3.8	-0.4	-0.7	-0.8
CC(=O)Nc1ccc(S(=O)(=O)NCCC(=O)Nc2cc(C)ccn2)cc1	-1.5	-6.2	2.2	30.2*	-1.2	1.1
O=C(Cn1nc(C(=O)O)c2ccccc2c1=O)Nc1cccc(S(=O)(=O)N2CCOCC2)c1	-18.6	5.4	-6.7	.	-0.9	-1.9
COc1ccc(OCCSc2nnc(C(C)NC(=O)c3ccccc3F)n2C)cc1 (stereo not given)	-6.4	.	8.0	106.5*	-1.3	-0.6
COc1ccc(-c2csc(N3C(=O)CNC3=S)n2)cc1	-2.0	-0.6	-2.2	66.6*	-0.5	-2.6
NC(=O)C1CCCN(C(=O)CCCNC(=O)c2ccc(Cl)cc2)C1 (stereo not given)	2.4	4.3	-0.7	73.3*	-0.7	1.0
COc1ccc(/C=C2\SC(=O)N(CC(=O)Nc3cccc(C)c3)C2=O)cc1O	18.9*	-0.3	4.9	-4.5	-0.5	1.0
CC(=O)Nc1ccc(NC(=O)C(C)OC(=O)c2cc(S(=O)(=O)N3CCOCC3)ccc2Cl)cc1 (stereo not given)	-1.1	1.5	-8.1	-4.8	-3.4	-5.0
CCOC(=O)NC1=NCC(C)S1 (stereo not given)	0.5	-2.3	-4.3	-4.2	-1.7	1.4
O=C(C[C@H]1C/C=C\CC[C@@H](Cc2ccc(F)cc2)C(=O)O[C@H](c2ccccc2)CNC1=O)N[C@H](CO)Cc1ccccc1	3.8	-0.1	-1.4	0.5	0.2	8.5
CCCCn1c(O)c(N=NC(=O)c2ccccc2NS(=O)(=O)c2cccs2)c2ccccc21	-2.6	-5.2	2.1	-9.9	0.1	-1.3
Cc1ccc(CCNC(=O)CCn2c(=O)c3cccn3c3ccc(F)cc32)cc1	7.9	-0.2	-4.8	38.9*	-0.7	-0.5
COc1ccc(S(=O)(=O)N2CCOCC2)cc1C(=O)NCC(c1ccccc1)c1ccccc1	1.4	-1.9	-6.9	42.0*	-0.7	0.9
Cc1ccccc1Nc1nnc(SCC2CCCCO2)s1 (stereo not given)	-0.3	3.4	51.3*	-2.3	-2.4	2.3
CCN(C(=O)CN1C(=O)/C(=C/c2ccccc2)SC1=S)C1CCS(=O)(=O)C1 (stereo not given)	-5.2	-2.1	-1.5	71.9*	0.4	1.0
COCC(=O)Nc1nc2ccc(C)cc2s1	-3.2	40.4	-8.2	-3.5	-0.2	2.0
N#Cc1cccc(NC(=O)CSc2cccc[n+]2[O-])c1	-6.6	-1.0	-0.1	-2.1	-0.7	0.7
O=C(CN1CCN(C/C=C/c2ccccc2)CC1)NC(=O)NC1CCCCC1	-2.8	4.3	3.7	72.2*	.	-1.4
